# Results published in publication PMC5820137 (Neuropharmacology, 2017).
# Legend:
# SH-SY5Y cells [1] = assay: MTS-based cell survival assay; parameters: species or system human
# Cav2 VGCCs = settings: cited from earlier work
# cdk = settings: cited from earlier work
# SH-SY5Y cells [2] = settings: ref Tarr et al., 2014; cited from earlier work
# cdk2 = cdk2 (Homo sapiens, UniProt P24941); assay: kinaseseeker kinase assay; type: binding; settings: 2 μM
# Method in brief: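 Cell-free luminescent probe-displacement binding assay in rabbit reticulocyte lysate. Compound (2 μM) or DMSO control was incubated 30 min at room temperature, then 1 h with a kinase-specific probe. Luminescence was read, and values expressed as percent kinase activity remaining.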
# [3] = tested on: rectifying outward current in HEK293 cells; assay: Contaminating rectifying outward current during voltage steps in patch clamp; type: cell-based; settings: 50 μM; mean ± SEM, n = 7; across all voltages tested
# cdk5 = cdk5 (Homo sapiens, UniProt Q00535); assay: kinaseseeker kinase assay; type: binding; settings: 2 μM
# Cav2.1 VGCC = assay: Whole-cell perforated patch clamp of Cav2.1 current; type: cell-based
# [4] = ref Liang et al., 2012, Tarr et al., 2013
# Chain of cdk5 (Q00535 whole entry, species assumed): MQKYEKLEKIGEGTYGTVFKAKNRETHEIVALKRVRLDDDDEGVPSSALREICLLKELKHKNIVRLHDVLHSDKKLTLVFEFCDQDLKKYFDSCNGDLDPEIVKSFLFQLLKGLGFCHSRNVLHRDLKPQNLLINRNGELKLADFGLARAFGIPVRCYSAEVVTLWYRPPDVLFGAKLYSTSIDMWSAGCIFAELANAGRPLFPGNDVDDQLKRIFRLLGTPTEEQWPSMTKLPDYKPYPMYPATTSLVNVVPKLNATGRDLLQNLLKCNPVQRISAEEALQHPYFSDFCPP
compound,measurement,setting,value
"CC[C@H](CO)Nc1nc(NCc2ccccc2)c2ncn(C(C)C)c2n1 [(R)-roscovitine, reference compound]",Concentrations giving a significant decrease in cell survival,SH-SY5Y cells [1]; 24 h exposure,≥ 10 µM
CC[C@@H](CO)Nc1nc(NCc2ccccc2)c2ncn(C(C)C)c2n1 [(S)-roscovitine],Concentration needed for VGCC agonist activity,"Cav2 VGCCs; ref Buraei and Elmslie, 2008",above 500 μM
same,Lower affinity than (R)-roscovitine (VGCC agonist activity),"Cav2 VGCCs; ref Buraei and Elmslie, 2008",20 fold
same,"Potency as cdk inhibitor, less than (R)-roscovitine","cdk; ref De Azevedo et al., 1997",2 fold
CCCn1cnc2c(NCc3ccc(C)s3)nc(N[C@H](CC)CO)nc21 [GV-58],Decrease in cell survival at 100 μM,SH-SY5Y cells [2],8%
same,Higher potency and efficacy for Cav2 VGCCs than (R)-roscovitine,Cav2 VGCCs; [4],4 fold
same,Reduction of cdk2 activity,cdk2,0–15%
same,Increase in rectifying current amplitude,[3],70 ± 10%
same,Reduction in cdk activity versus the parent molecule (R)-roscovitine,cdk; [4],greater than 20 fold
same,Reduction of cdk5 activity,cdk5,10–20%
same,Depolarization time to 50% of maximal effects on tail current integral,"Cav2.1 VGCC; 50 μM continuously present, steps to +20 mV of 1–100 msec",2 to 4 ms
same,Shift of voltage-dependence of activation curves (peak tail current),"Cav2.1 VGCC; 50 μM, 20 msec steps from −100 mV",did not show any shift
same,Shift to the left of IV plots (peak current during step),"Cav2.1 VGCC; 50 μM, 20 msec steps from −100 mV, ascribed to contaminating outward current",~10 mV
same,Tail current decay (slow deactivation) time constant,"Cav2.1 VGCC; 50 μM, tail current at −60 mV after 200 msec step to +60 mV",9.16 ± 0.706 ms
same,Effect on cell survival at 50 μM,"SH-SY5Y cells [1]; 50 μM, 24 h",no significant effects on cell survival
same,Effect on cell survival,"SH-SY5Y cells [1]; 24 h exposure, 0.1–100 μM, normalized to vehicle","little or no effect on cell survival, even up to 100 μM"
